PvdQ inh: blocks Pseudomonas aeruginosa PvdQ acylase activity. purified PvdQ acylase, fluorescence plate reader. inhibition, % at 10 µM. 340,000 compounds, 0.063% hits. AID 488965; in the data active = inhibition above about 30%, passing the limit was not always enough
CAL PDZ FP-1: inhibitors of human CAL PDZ peptide binding | inhibition, % at 24.9 µM | Q9HD26 | AID 602252 | 300,000 compounds, 0.92% hits | purified CAL PDZ, TMR-peptide fluorescence polarization, 1 h;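 active = mean inhibition of at least 30% with at least half of replicates also reaching 30%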
Vif inh: inhibitors of HIV Vif. HEK293T cells, Vif self-association by quenched fluorescence, imaging, 24 h. inhibition, % at 7.49 µM. 340,000 compounds, 0.35% hits. AID 602346; in the data active = inhibition above about 50%, passing the limit was not always enough
Glyco luc inh: N-linked glycosylation inhibition; D54 ERlucT glycosylation luciferase reporter, 24 h; percent of 100 nM tunicamycin response; reporter increase, % at 12.5 µM; 360,000 compounds, 0.23% hits; AID 588692;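 active = mean luciferase reporter signal, scaled so untreated is 0 and the glycosylation-blocking control 100, at or above a set limit in every replicate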;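 also: luciferase carries N-glycosylation sites so blocking glycosylation raises the light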
CDK5 p35 inh: CDK5/p35 (human) kinase inhibition; Q00535+Q15078; Recombinant CDK5/p35, ADP-Glo luminescence, 60 min; inhibition, % at 10 µM; 330,000 compounds, 0.01% hits; AID 488839;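 active = highest replicate inhibition of at least 50% and at least 75% of replicates reaching 50%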
Target sequence (Q00535 whole entry, looked up): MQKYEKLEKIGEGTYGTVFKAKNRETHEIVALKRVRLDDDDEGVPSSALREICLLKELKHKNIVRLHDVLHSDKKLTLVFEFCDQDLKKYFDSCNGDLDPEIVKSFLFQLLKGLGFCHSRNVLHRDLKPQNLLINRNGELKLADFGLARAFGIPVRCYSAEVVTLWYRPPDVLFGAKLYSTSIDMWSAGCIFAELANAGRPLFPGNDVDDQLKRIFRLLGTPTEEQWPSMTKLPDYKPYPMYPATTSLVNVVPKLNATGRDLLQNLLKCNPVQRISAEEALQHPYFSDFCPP
Target sequence (Q15078 whole entry, looked up): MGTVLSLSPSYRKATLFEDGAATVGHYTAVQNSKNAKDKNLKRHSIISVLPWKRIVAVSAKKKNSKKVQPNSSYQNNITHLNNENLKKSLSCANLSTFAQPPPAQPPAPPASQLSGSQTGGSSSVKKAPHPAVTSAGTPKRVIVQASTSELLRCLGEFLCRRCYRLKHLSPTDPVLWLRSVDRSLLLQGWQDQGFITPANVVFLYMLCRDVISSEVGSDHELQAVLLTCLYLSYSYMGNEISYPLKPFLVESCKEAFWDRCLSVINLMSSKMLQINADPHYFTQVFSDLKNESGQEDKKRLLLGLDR
CAL PDZ FP-2: human CAL PDZ-peptide interaction inhibition | Q9HD26 | purified CAL PDZ, TMR-peptide fluorescence polarization, 1 h | inhibition, % at 20 µM | 330,000 compounds, 0.02% hits;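 active = highest replicate inhibition of at least 40%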
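Material: tagged CAL PDZ domain; buffer or medium: 25 mM sodium phosphate pH 7.4, 150 mM NaCl, TCEP, IgG, Thesit; compound dosing: single point, 20 µM; schedule: 1 h incubation at room temperature before polarization reading; measured by: FP readout, S and P plane fluorescence; read-out basis: percent inhibition from loss of millipolarization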
Of the large screens only hits and unclear results are named; the others gave an inactive call. In the library only some 1.4% were active in any assay of this set; here they are far more common.

COc1cccc(NC(=O)CN(C)C(=O)c2c(C)nn(CC(C)C)c2Cl)c1	none
CN(C)c1ccc(C(=O)C=Cc2ccc([N+](=O)[O-])cc2)cc1	none (no result: PvdQ inh, CAL PDZ FP-1, CDK5 p35 inh, CAL PDZ FP-2)
CCN1/C(=C/C=C/c2sc3ccccc3[n+]2CC)Sc2ccccc21	none
Cc1c(Br)ccc(NC(=O)CCN2C(=O)C3C4CCC(C4)C3C2=O)c1C (stereo unspecified)	CAL PDZ FP-1 32.0
CN1C(=S)SC(C)(C)C1/[N+]([O-])=C/c1cccnc1 (stereo unspecified)	CAL PDZ FP-1 123 (no result: CAL PDZ FP-2)
CN(C)CCCNc1c2c(nc3ccccc13)CCC2	Glyco luc inh 30
CC1CCN(Cc2nnnn2CCCC(=O)NCC(C)(C)N2CCOCC2)CC1	none
CN(C)CCC(C(=O)c1ccccc1)c1ccccn1 (stereo unspecified)	CAL PDZ FP-1 85
O=C(OCC(=O)N1CCCC1)c1cncc(Br)c1	none (no result: Vif inh, CAL PDZ FP-2)
CC1CCc2nc3ccc(S(=O)(=O)N4CCC(C(=O)NC(C)c5ccccc5)CC4)cc3c(C(=O)O)c2C1 (stereo unspecified)	none
CCOc1ccc(N(CC(=O)Nc2ccc(OC)cc2)C2=NC3CS(=O)(=O)CC3S2)cc1 (stereo unspecified)	none (no result: CAL PDZ FP-1)
Cc1nnc(NC(=O)CN2C(=O)NC3(CCCC3)C2=O)s1	none
COC(=O)CCCCCN1C(=O)NC(C2CC2)C(C(=O)OCc2ccccc2)=C1C (stereo unspecified)	none
CCOC(=O)C1(CCOc2ccccc2)CCN(Cc2ccc(COC)o2)CC1	none
Cc1ccnc(NC(=O)c2ccc(Br)s2)c1	CAL PDZ FP-1 63.2 (no result: CAL PDZ FP-2)
Cc1cc2c(N=O)c(NO)ccc2[nH]1	Vif inh 54.5 (no result: CAL PDZ FP-2)
CC#CC[N+](C)(C)CC(=O)c1ccccc1	none
COC(=O)c1ccccc1NC(=O)CSc1nncn1-c1cccnc1	none
O=C(CCNS(=O)(=O)c1ccc(Cl)cc1)OCC(=O)N1CCN(C(=O)c2ccco2)CC1	none
Cc1cc(NS(=O)(=O)c2c(C(=O)N3CCOCC3)c(C)n(C)c2C)ccc1Br	CAL PDZ FP-1 78
CNC(=O)c1cc(Nc2nnc(C)c3ccccc23)ccc1OC	CAL PDZ FP-1 35 (no result: CAL PDZ FP-2)
CC1CCN(Cc2nnnn2CCCC(=O)NCCc2cnn(C)c2)CC1	CAL PDZ FP-1 113
Cc1ccc(/C=N/c2sc3c(c2C#N)CCC3)s1	Vif inh 53
O=C(NCCCn1ccnc1)C(=O)NCC(c1ccco1)N1CCN(c2ccccc2)CC1 (stereo unspecified)	none
Cc1cc(C)cc(OCc2nnc(SCC(=O)N3CCCCC3)o2)c1	none
CCC(=O)N1CCCc2cc(S(=O)(=O)N3CCN(C4CCCCC4)CC3)ccc21	CAL PDZ FP-1 42 (no result: CAL PDZ FP-2)
OCCCNc1c2ccccc2nc2ccccc12	Glyco luc inh 36 (no result: CAL PDZ FP-2)
CC(=O)Nc1ccc(S(=O)(=O)Nc2ccccc2C(=O)N2CCCCCC2)cc1	none (no result: CAL PDZ FP-2)
COc1ccc(CNc2ccc(-c3ccccc3OC)nn2)cc1	CAL PDZ FP-1 56, Vif inh inconclusive
COc1ccccc1CNC(=O)CC1Sc2ccccc2NC1=O (stereo unspecified)	CAL PDZ FP-1 62
CCc1c(C)nc2cc(-c3cccc(Br)c3)[nH]n2c1=O	none
O=C(COC(=O)COc1ccc(Cl)cc1Br)NC1CCCCCC1	Vif inh 59
O=C(c1ccccc1-c1ccccc1)N1CCN(c2ccccn2)CC1	Glyco luc inh 50.2 (no result: CAL PDZ FP-1)
NC(=NCCc1ccccc1)NC(=O)c1cc(Cl)ccc1O	none
O=C(/C=C/Nc1ccccc1)c1ccccc1	none
Cc1noc(C)c1COc1cccc(C(=O)OCCOc2ccc(F)cc2)c1	none (no result: CAL PDZ FP-2)
COc1ccc([C@H]2CC(=O)C=C(c3cc4ccccc4c4ccccc34)C2)cc1	none
COc1cc(NC(=O)COc2ccccc2[N+](=O)[O-])ccc1NC(=O)c1cccs1	Vif inh 53
O=S(=O)(CS(=O)(=O)c1ccccc1)c1ccccc1	none
COCCN(C(=O)COC(=O)CCc1nc2ccccc2s1)c1c(N)n(Cc2ccccc2)c(=O)[nH]c1=O	none
Cc1ccn(CC(=O)N2CCCC(N3CCN(c4cccc(C(F)(F)F)c4)CC3)C2)n1 (stereo unspecified)	none (no result: PvdQ inh, CAL PDZ FP-1, Vif inh, CDK5 p35 inh, CAL PDZ FP-2)
CC(=O)Nc1ccnc(-c2cccnc2)n1	none
CC(=O)NC12CC3CC(C1)CC(C(=O)Nc1cccc(S(=O)(=O)N4CCCCCC4)c1)(C3)C2	CAL PDZ FP-1 194
O=C1OC2(CCCCC2)OC(=O)C1=CNc1nccs1	none
COCCn1c(=N)c(C(=O)NCCc2ccccc2)cc2c(=O)n3cccc(C)c3nc21	none
Fc1ccc(-c2n[nH]c(=S)c3ccccc23)cc1	Vif inh 52 (no result: CAL PDZ FP-1)
COc1cccc(COC(=O)Cc2ccc(S(=O)(=O)N3CCOCC3)s2)c1OC	none
COc1ccc(-c2nn(CCC#N)cc2/C=N/O)cc1OC	CAL PDZ FP-1 58
Cc1ccc(-c2nc3c(c(=O)[nH]c(=O)n3Cc3ccccc3)n2Cc2ccccc2)o1	none
O=C(COc1ccc([N+](=O)[O-])cc1)NNC(=O)c1cccs1	Vif inh 53 (no result: CAL PDZ FP-1)
Cc1c(Cc2ccccc2)sc(NC(=O)c2ccco2)c1C(N)=O	none
CN(C)Cc1cc(C(C)(C)C)cc(N2CCOCC2)c1O	CAL PDZ FP-1 89
COc1cccc(CN(c2ccc3c(c2)CCC3)S(=O)(=O)c2ccc(-n3cnnn3)c(OC)c2)c1	CAL PDZ FP-1 42 (no result: CDK5 p35 inh)
O=C(/C=C/c1ccncc1)c1ccc2c(c1)OCCO2	Glyco luc inh 70.4
NNC(=S)Nc1c(F)cc(F)cc1Br	none
COc1ccc(C(=O)NCc2oc(-c3ccccc3)cc2C(=O)O)cc1	Vif inh 61
O=C(NCc1ccc(F)cc1)c1c2c(nc3ccccc13)CCN(Cc1ccccc1)C2	CAL PDZ FP-1 57.4
c1ccc(Cc2nnc(Sc3ccccc3)c3ccccc23)cc1	Glyco luc inh 36 (no result: CAL PDZ FP-2)
Cc1ccc(NC(=O)CSc2nsc(SCC(=O)Nc3ccc(C)cc3C)c2C#N)c(C)c1	Glyco luc inh 30
Cc1cccc(N2CC(O)(c3cccs3)[N+]3=C2CCCC3)c1C (stereo unspecified)	none
CC1(C(=O)NS(=O)(=O)C2CC2)CCCN(C(=O)c2ccco2)C1 (stereo unspecified)	none (no result: PvdQ inh, CAL PDZ FP-1, CDK5 p35 inh, CAL PDZ FP-2)
Cc1cc(NC(=O)CSc2nc3c(sc4ccccc43)c(=O)n2CCc2ccccc2)n[nH]1	none
O=c1[nH]nc(-c2ccccc2)c2ccccc12	none

Screening results (PubChem)
